From ChEMBL document CHEMBL4732224, “Structure activity refinement of phenylsulfonyl piperazines as antimalarials that block erythrocytic invasion” (Eur J Med Chem, 2021)

Assays:
Plasmodium falciparum [1] = assay: Antimalarial activity against Plasmodium falciparum 3D7 incubated for 72 hrs by LDH assay; format: functional, organism-based; details: 3D7, 72 h
In short: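 Asexual blood-stage P. falciparum 3D7 parasites were cultured with compound for 72 h, and viability was read by lactate dehydrogenase (LDH) activity.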

HepG2 = assay: Cytotoxicity against human HePG2 cells assessed as growth inhibition after 48 hrs by Cell Titer-Glo assay; format: cell-based; details: HepG2, 48 h
Plasmodium falciparum [2] = assay: Antimalarial activity against asexual blood stage of chloroquine-resistant Plasmodium falciparum 7G8 assessed as reduction in cell viability after 72 hrs by EtBr staining based flow cytometric analysis; format: functional, organism-based; details: 7G8, 72 h
Plasmodium falciparum [3] = assay: Antimalarial activity against asexual blood stage of chloroquine-resistant Plasmodium falciparum Dd2 assessed as reduction in cell viability after 72 hrs by EtBr staining based flow cytometric analysis; format: functional, organism-based; details: Dd2, 72 h
Plasmodium falciparum [4] = assay: Antimalarial activity against Plasmodium falciparum NF54 late stage ([…]) expressing Pfs16-LUC-GFP assessed as growth inhibition at 20 uM by high content imaging assay relative to control; format: functional; details: read-out: GI
Plasmodium falciparum [5] = assay: Antimalarial activity against asexual blood stage of Plasmodium falciparum 3D7 assessed as reduction in cell viability after 72 hrs by EtBr staining based flow cytometric analysis; format: functional, organism-based; details: 3D7, 72 h
Plasmodium falciparum [6] = assay: Antimalarial activity against asexual blood stage of Mefloquine-resistant Plasmodium falciparum W2mef assessed as reduction in cell viability after 72 hrs by EtBr staining based flow cytometric analysis; format: functional, organism-based
Plasmodium falciparum [7] = assay: Antimalarial activity against asexual blood stage of artemisinin-resistant Plasmodium falciparum Cam3.12539T cambodian isolate assessed as reduction in cell viability after 72 hrs by EtBr staining based flow cytometric analysis; format: functional, organism-based; details: Cam3.12539T cambodian isolat
Plasmodium knowlesi = assay: Antimalarial activity against asexual blood stage of Plasmodium knowlesi YHI assessed as reduction in cell viability after 48 hrs by EtBr staining based flow cytometric analysis; format: functional, organism-based
Plasmodium falciparum [8] = assay: Antimalarial activity against Plasmodium falciparum NF54 early stage (1 to 3) expressing Pfs16-LUC-GFP assessed as growth inhibition by high content imaging assay; format: functional, organism-based
Plasmodium falciparum [9] = assay: Antimalarial activity against Plasmodium falciparum NF54 late stage ([…]) expressing Pfs16-LUC-GFP assessed as growth inhibition by high content imaging assay; format: functional, organism-based

SMILES | EC50 (Plasmodium falciparum [1]) | EC50 (HepG2) | further results
CC(C(=O)N1CCNCC1)N1CCN(S(=O)(=O)c2ccc(C(C)(C)C)cc2)CC1 (stereo not drawn) | > 10 µM |  | 
CC(C(=O)N1CCCC1)N1CCN(S(=O)(=O)c2ccc(Br)cc2)CC1 (stereo not drawn) | > 10 µM |  | 
CC(C(=O)N1CCCC1)N1CCN(S(=O)(=O)c2ccc(C(C)(C)C)cc2)C(C)(C)C1 (stereo not drawn) | 1.6 µM | > 40 µM | 
CC(C(=O)N1CCCCC1)N1CCN(S(=O)(=O)c2ccc(C(C)(C)C)cc2)CC1 (stereo not drawn) | 0.5 µM | > 40 µM | 
CCC(C(=O)N1CCCC1)N1CCN(S(=O)(=O)c2ccc(C(C)(C)C)cc2)CC1 (stereo not drawn) | 1.9 µM | > 40 µM | 
C[C@H](C(=O)N1CCCCC1)N1CCN(S(=O)(=O)c2ccc(C(C)(C)C)cc2)CC1 | 6.9 µM | > 40 µM | 
CCN(CC)CCCC(C)Nc1ccnc2cc(Cl)ccc12 (stereo not drawn) [CHLOROQUINE] | 21 µM |  | EC50 (Plasmodium falciparum [2]): 0.32 µM; EC50 (Plasmodium falciparum [3]): 0.58 µM; inhibition of growth at 20 µM (Plasmodium falciparum [4]): 99%; EC50 (Plasmodium falciparum [5]): 0.004 µM; EC50 (Plasmodium falciparum [6]): 0.25 µM; EC50 (Plasmodium falciparum [7]): 0.56 µM; EC50 (Plasmodium knowlesi): 0.01 µM; EC50 (Plasmodium falciparum [8]): 0.097 µM; EC50 (Plasmodium falciparum [9]): > 10 µM
Cc1ccc(S(=O)(=O)N2CCN(C(C)C(=O)N3CCCC3)CC2)cc1 (stereo not drawn) | > 10 µM |  | 
CC(C(=O)N1CC2CC2C1)N1CCN(S(=O)(=O)c2ccc(C(C)(C)C)cc2)CC1 (stereo not drawn) | 0.33 µM | > 40 µM | 
CC1CCN(C(=O)C(C)N2CCN(S(=O)(=O)c3ccc(C(C)(C)C)cc3)CC2)CC1 (stereo not drawn) | 1.3 µM | > 40 µM | 
CC(C(=O)N1CCC(F)(F)CC1)N1CCN(S(=O)(=O)c2ccc(C(C)(C)C)cc2)CC1 (stereo not drawn) | 0.38 µM | > 40 µM | 
C[C@H](C(=O)N1CCCC1)N1CCN(S(=O)(=O)c2ccc(C(C)(C)C)cc2)CC1 | > 11 µM | > 40 µM | 
C[C@H]1[C@H](OC(=O)CCC(=O)O)O[C@@H]2O[C@@]3(C)CC[C@H]4[C@H](C)CC[C@@H]1[C@@]24OO3 [ARTESUNATE] | 8 µM |  | EC50 (Plasmodium falciparum [8]): 0.002 µM; EC50 (Plasmodium falciparum [9]): 0.024 µM
CC(C)c1ccc(S(=O)(=O)N2CCN(C(C)C(=O)N3CCCC3)CC2)cc1 (stereo not drawn) | > 10 µM | > 40 µM | 
COc1ccc(S(=O)(=O)N2CCN(C(C)C(=O)N3CCCC3)CC2)cc1 (stereo not drawn) | > 10 µM |  | 
CC(C(=O)N1CCCC1)N1CCN(S(=O)(=O)c2ccc([Si](C)(C)C)cc2)CC1 (stereo not drawn) | 1.3 µM | > 40 µM | 
COc1ccc2nc3cc(Cl)ccc3c(Nc3cc(CN4CCCC4)c(O)c(CN4CCCC4)c3)c2n1 [PYRONARIDINE] |  |  | EC50 (Plasmodium falciparum [8]): 0.053 µM; EC50 (Plasmodium falciparum [9]): 1.24 µM
CC(C(=O)N1CCc2ccccc2C1)N1CCN(S(=O)(=O)c2ccc(C(C)(C)C)cc2)CC1 (stereo not drawn) | 0.99 µM | 29 µM | 
CCN(CC)C(=O)C(C)N1CCN(S(=O)(=O)c2ccc(C(C)(C)C)cc2)CC1 (stereo not drawn) | 1.8 µM | > 40 µM | 
CC(C)C(C(=O)N1CCCC1)N1CCN(S(=O)(=O)c2ccc(C(C)(C)C)cc2)CC1 (stereo not drawn) | > 10 µM |  | 

Second part, led by results:

EC50 (Plasmodium falciparum [1]) | SMILES | EC50 (HepG2) | further results
6.3 µM | CC(C(=O)N1CCCC1)N1CCCN(S(=O)(=O)c2ccc(C(C)(C)C)cc2)CC1 (stereo not drawn) | > 40 µM | 
1 µM | CC(C(=O)N1Cc2ccccc2C1)N1CCN(S(=O)(=O)c2ccc(C(C)(C)C)cc2)CC1 (stereo not drawn) | > 40 µM | 
0.81 µM | CC(C(=O)N1C[C@H]2CCC[C@H]2C1)N1CCN(S(=O)(=O)c2ccc(C(C)(C)C)cc2)CC1 (stereo partly drawn) | > 40 µM | 
> 10 µM | CC(C(=O)N1CCCC1)N1CCN(S(=O)(=O)c2ccc(C(F)(F)F)cc2)CC1 (stereo not drawn) |  | 
0.93 µM | CC(C(=O)N1CCc2ccccc21)N1CCN(S(=O)(=O)c2ccc(C(C)(C)C)cc2)CC1 (stereo not drawn) | > 40 µM | 
4.3 µM | CC(C(=O)N1CCCC1)N1C[C@@H]2CN(S(=O)(=O)c3ccc(C(C)(C)C)cc3)C[C@@H]2C1 (stereo partly drawn) | > 40 µM | 
0.3 µM | CC(C(=O)N1CCC2(CC1)CC2)N1CCN(S(=O)(=O)c2ccc(C(C)(C)C)cc2)CC1 (stereo not drawn) | > 40 µM | 
1.9 µM | CC(C(=O)N1CCCc2ccccc21)N1CCN(S(=O)(=O)c2ccc(C(C)(C)C)cc2)CC1 (stereo not drawn) | > 40 µM | 
> 10 µM | CC(=O)c1ccc(S(=O)(=O)N2CCN(C(C)C(=O)N3CCCC3)CC2)cc1 (stereo not drawn) |  | 
> 10 µM | CCNC(=O)C(C)N1CCN(S(=O)(=O)c2ccc(C(C)(C)C)cc2)CC1 (stereo not drawn) |  | 
> 10 µM | CC(C(=O)N1CCCC1)N1CCN(S(=O)(=O)c2ccc(C3CC3)cc2)CC1 (stereo not drawn) |  | 
1.9 µM | CC(C(=O)N1CCCC1)N1CCN(S(=O)(=O)c2ccc(C(C)(C)C)cc2)[C@@H](C)C1 (stereo partly drawn) | > 40 µM | 
2.9 µM | CC(C(=O)N1CCc2ccccc2C12CCCCC2)N1CCN(S(=O)(=O)c2ccc(C(C)(C)C)cc2)CC1 (stereo not drawn) | > 40 µM | 
7.5 µM | CC(C)(C)c1ccc(S(=O)(=O)N2CCN(C(C)(C)C(=O)N3CCCC3)CC2)cc1 | > 40 µM | 
